Screens from PubChem BioAssay.
Calb biofilm kill – clotrimazole potentiators killing C. albicans biofilm, primary screen, 4-compound mixtures. C. albicans biofilm persisters + clotrimazole, fluorescence viability; primary screen in compound mixtures of four per well. inhibition, % at 7.6 µM. hit rate 0.02% among 120,000. AID 1242, 2008;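 active means inhibition above 30.3% in the primary screen of four-compound pools, then above 30% when the compound was retested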;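 further: compounds exposed to preformed 24 h biofilms for 48 h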
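Test system: C. albicans biofilms. Buffer or medium: RPMI/MOPS medium, pH 7.0. Timing: 48 h compound exposure at 37 °C. Technique: Alamar Blue fluorescence. Evaluation: percent inhibition of biofilm viability.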
RGS8-Gao – RGS8-Galphao binding modulators, primary screen, biochemical, multiplexed bead flow cytometry. hit rate 0.34% among 220,000. Guanine nucleotide-binding protein G(o) subunit alpha (Homo sapiens), P09471. response (percent of control binding), % at 10 µM. actives lie on both sides; in the data active means response below about 60% or above about 140%; inactive means in between;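 further: Galphao activated as the GDP aluminium fluoride complex binding bead-coupled RGS8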
Target sequence (P09471 whole entry, looked up): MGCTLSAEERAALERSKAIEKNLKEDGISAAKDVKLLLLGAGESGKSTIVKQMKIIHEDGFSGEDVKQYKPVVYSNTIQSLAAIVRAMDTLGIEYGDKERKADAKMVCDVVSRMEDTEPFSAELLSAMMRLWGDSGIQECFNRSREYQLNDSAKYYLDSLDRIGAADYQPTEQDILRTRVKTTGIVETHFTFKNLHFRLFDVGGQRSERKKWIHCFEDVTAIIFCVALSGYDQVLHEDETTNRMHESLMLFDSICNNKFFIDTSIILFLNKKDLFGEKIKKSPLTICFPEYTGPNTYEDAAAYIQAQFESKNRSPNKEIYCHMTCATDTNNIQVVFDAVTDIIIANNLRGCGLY
RGS16-Gao HTS – modulators of RGS16 binding to Galphao, primary screen, biochemical, human proteins, multiplexed bead flow cytometry. Regulator of G-protein signaling 16 (Homo sapiens) + Guanine nucleotide-binding protein …. bead-based flow cytometry RGS16-Galphao binding, fluorescence; actives lie on both sides. hit rate 0.38% among 220,000. AID 1441, 2008. binding response (% of control), % at 10 µM;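 further: Galphao activated by GDP with aluminum fluoride before binding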
RGS4-Gao reg – modulators of RGS4 binding to Galphao, primary screen, biochemical, multiplexed bead flow cytometry; Guanine nucleotide-binding protein G(o) subunit alpha (Homo sapiens), P09471; actives lie on both sides; binding response (% of control), % at 10 µM; hit rate 0.33% among 220,000; AID 1415, 2008; in the data active means binding response below about 49% or above about 150%; inactive means in between;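 further: fluorescent Galphao activated with aluminum fluoride binding bead-coupled RGS4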
RGS7-Gao reg – RGS7-Galphao binding modulators, primary screen, biochemical, multiplexed bead flow cytometry. actives lie on both sides. binding response (% of control), % at 10 µM. hit rate 0.35% among 220,000. AID 1439, 2008; in the data active means binding response below about 49% or above about 150%;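 further: fluorescent Galphao held in activated GDP-AlF4 state binding bead-coupled RGS7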
RGS-Gao – modulators of RGS–Galpha-o binding, primary screen, biochemical, multiplexed beads, flow cytometry, RGS4/7/8/16/19; shares compounds with RGS16-Gao HTS; multiplexed bead flow cytometry; RGS4–Galpha-o binding response, % at 10 µM; hit rate 99% among 1,600;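 further: fluorescently labeled Galpha-o bound to GDP with aluminium fluoride binding biotinylated RGS beads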
Biotin-avidin – disruption of biotin probe capture by avidin, counter-screen for RGS protein interaction modulators, biochemical, flow cytometry, bead-based | AID 1783, 2009 | inhibition, % at 10 µM | streptavidin beads, fluorescein-biotin binding | shares compounds with RGS16-Gao HTS | 1,700 tested, under 10 active;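 active means inhibition above 50%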;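 further: median green fluorescence of gated singlet beads compared with DMSO control wells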
RGS8-Gao single – RGS8-Galphao binding modulators, confirmation, biochemical, multiplexed bead flow cytometry, single concentration; bead-based flow cytometry RGS8-Galphao binding, fluorescence; actives lie on both sides; AID 1836, 2009; hit rate 3% among 1,700; binding response (% of control), % at 10 µM; shares compounds with RGS16-Gao HTS; in the data active means binding response below about 72% or above about 130%; inactive means in between;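 further: Galphao activated as GDP AlF4 complex before binding bead RGS8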
RGS7-Gao single – RGS7-Galphao binding modulators, confirmation, biochemical, multiplexed bead flow cytometry, single concentration; response (percent of control binding), % at 10 µM; shares compounds with RGS16-Gao HTS; hit rate 7.8% among 1,700; bead-based flow cytometry RGS7-Galphao binding; actives lie on both sides; in the data active means response below about 75% or above about 130%; inactive means in between;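 further: fluorescent Galphao activated with GDP and aluminum fluoride binding bead-coupled RGS7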
RGS16-Gao single – modulators of RGS16-Galphao protein binding, confirmation, biochemical, single concentration, multiplexed bead flow cytometry. shares compounds with RGS16-Gao HTS. bead-based flow cytometry; actives lie on both sides. response (% of control binding), % at 10 µM. hit rate 4% among 1,700; in the data active means response below about 74% or above about 130%; inactive means in between;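 further: Galphao activated as the GDP aluminium fluoride complex binding bead-coupled RGS16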
RGS4-Gao confirm – modulators of RGS4-Galphao protein binding, confirmation, biochemical, single concentration, multiplexed bead flow cytometry | actives lie on both sides | shares compounds with RGS16-Gao HTS | binding response (% of control), % at 10 µM | hit rate 4% among 1,700; in the data active means binding response below about 74% or above about 130%; inactive means in between
RGS19-Gao conf – regulators of RGS19-Galphao binding, confirmation, biochemical, single point, multiplexed bead flow cytometry; AID 1841, 2009; hit rate 5% among 1,700; bead-based flow cytometry RGS19-Galphao binding; actives lie on both sides; response (percent of control binding), % at 10 µM; shares compounds with RGS16-Gao HTS; in the data active means response below about 50% or above about 160%; inactive means in between
Numbers stand for hits; [ ] = remark or other dose. Only some compounds are listed: those with a hit (about 0.74% of all), similar ones and a draw of the others. Unless noted, how the calls were made is not given here.

Results for CCOc1ccc(CNC(=S)N/N=C/c2ccc(OC)c(OC)c2)cc1 ?
Calb biofilm kill: inactive; RGS8-Gao: inactive; RGS16-Gao HTS: inactive; RGS4-Gao reg: inactive; RGS7-Gao reg: inactive

What do the screens show for `COc1cccc(C(=O)NCCOc2cc(C)cc(C)c2)c1`?
Calb biofilm kill: inactive; RGS8-Gao: inactive; RGS16-Gao HTS: inactive; RGS4-Gao reg: inactive; RGS7-Gao reg: inactive; Biotin-avidin: inactive; RGS8-Gao single: inactive; RGS7-Gao single: inactive; RGS16-Gao single: inactive; RGS4-Gao confirm: inactive; RGS19-Gao conf: inactive

Results for CCOC(=O)c1c(OCC)[nH]c2ccc(O)cc12 ?
RGS8-Gao: inactive; RGS16-Gao HTS: inactive; RGS4-Gao reg: inactive; RGS7-Gao reg: inactive

How did O=C1N/C(=N\c2ccccn2)SC1Cc1ccccc1Cl (stereo unspecified) do in these assays?
Calb biofilm kill: inactive; RGS8-Gao: inactive; RGS16-Gao HTS: inactive; RGS4-Gao reg: inactive; RGS7-Gao reg: inconclusive

What do the screens show for `COc1ccc([N+](=O)[O-])cc1NC(=O)/C=C/C(=O)O`?
Calb biofilm kill: inactive; RGS8-Gao: inactive; RGS16-Gao HTS: 13; RGS4-Gao reg: inactive; RGS7-Gao reg: inactive; RGS-Gao: 91; Biotin-avidin: inactive; RGS8-Gao single: inactive; RGS7-Gao single: inactive; RGS16-Gao single: inactive; RGS4-Gao confirm: inactive; RGS19-Gao conf: inactive

How did CSc1ncccc1C(=O)Nc1nc2c(C)cccc2s1 do in these assays?
Calb biofilm kill: inactive; RGS8-Gao: inactive; RGS16-Gao HTS: inactive; RGS4-Gao reg: inactive; RGS7-Gao reg: inactive

What do the screens show for `Cc1nc2cc(C(=O)OCC(=O)Nc3cccc(Cl)c3)ccc2n1-c1ccccc1`?
Calb biofilm kill: inactive; RGS8-Gao: inactive; RGS16-Gao HTS: inactive; RGS4-Gao reg: inactive; RGS7-Gao reg: inactive

How did Cc1ccc(NC(=O)C(=O)NCCOc2ccc(Cl)cc2)c(C)c1 do in these assays?
Calb biofilm kill: inactive; RGS8-Gao: inactive; RGS16-Gao HTS: inactive; RGS4-Gao reg: inactive; RGS7-Gao reg: inactive

How did CC(C)OCC(O)CS(=O)(=O)Cc1ccccc1 (stereo unspecified) do in these assays?
RGS8-Gao: inactive; RGS16-Gao HTS: -90; RGS4-Gao reg: inactive; RGS7-Gao reg: inactive; RGS-Gao: 68; Biotin-avidin: inactive; RGS8-Gao single: inactive; RGS7-Gao single: inactive; RGS16-Gao single: inactive; RGS4-Gao confirm: inactive; RGS19-Gao conf: inactive

What do the screens show for `S=C(NCc1ccco1)Nc1ccc(Oc2ccc(Cl)cc2)cc1`?
Calb biofilm kill: inactive; RGS8-Gao: 14; RGS16-Gao HTS: -20; RGS4-Gao reg: -37; RGS7-Gao reg: inconclusive; Biotin-avidin: inactive; RGS8-Gao single: inactive; RGS7-Gao single: inactive; RGS16-Gao single: inactive; RGS4-Gao confirm: inactive; RGS19-Gao conf: inactive
